In ChEMBL document CHEMBL3286209, “Synthesis and biological activities of novel pleuromutilin derivatives with a substituted thiadiazole moiety as potent drug-resistant bacteria inhibitors” (J Med Chem, 2014):
Values after ≈ are worked out from the molar mass of the structure shown.

Assays:
Assay type in all cases: functional
Staphylococcus aureus [1] = test: Antibacterial activity against methicillin-resistant Staphylococcus aureus after 48 hrs by agar dilution method
Method in brief: (§1)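 Agar dilution per NCCLS using clinical isolates. Compound DMSO/water solutions are 2-fold serially diluted in water, then mixed 1:10 into hot Mueller–Hinton agar. Inocula come from blood slants, adjusted to about 10⁵−10⁶ cfu/mL in 0.90% saline, and spotted at 10 μL. Plates incubated at 36.5 °C for 48 h. MIC is the lowest concentration giving complete growth inhibition. Run in triplicate at pH 7.40.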

[2] = system: Staphylococcus epidermidis; test: Antibacterial activity against methicillin-resistant Staphylococcus epidermidis after 48 hrs by agar dilution method; method in brief: as §1
Streptococcus agalactiae [3] = test: Antibacterial activity against Streptococcus agalactiae after 48 hrs by agar dilution method
Method in brief: (§2)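 Agar dilution per NCCLS on Mueller–Hinton agar; compound in DMSO/water, 2-fold serial dilutions in distilled water, 2 mL dilution mixed into 18 mL hot agar. Clinical isolates from blood slants, adjusted to about 10⁵−10⁶ cfu/mL in 0.90% saline; 10 μL spotted. Incubated 36.5 °C for 48 h; MIC = lowest concentration giving complete growth inhibition. Triplicate runs.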

Escherichia coli [4] = test: Antibacterial activity against Escherichia coli after 48 hrs by agar dilution method; method in brief: as §2
Staphylococcus aureus [5] = test: Antibacterial activity against methicillin-resistant Staphylococcus aureus at 320 ug/ml after 24 hrs by Oxford cup assay; conditions: read-out: IZ
Method in brief: (§3)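 Oxford cup diffusion using clinical isolates. Inocula are made in 0.9% saline to a McFarland standard and spread on nutrient agar. […] Inhibition zone diameter is measured after 24 h at 37 °C. Run in triplicate.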

Staphylococcus aureus [6] = test: Antibacterial activity against methicillin-resistant Staphylococcus aureus at 160 ug/ml after 24 hrs by Oxford cup assay; conditions: read-out: IZ; method in brief: as §3
[7] = system: Staphylococcus epidermidis; test: Antibacterial activity against methicillin-resistant Staphylococcus epidermidis at 320 ug/ml after 24 hrs by Oxford cup assay; conditions: read-out: IZ; method in brief: as §3
[8] = system: Staphylococcus epidermidis; test: Antibacterial activity against methicillin-resistant Staphylococcus epidermidis at 160 ug/ml after 24 hrs by Oxford cup assay; conditions: read-out: IZ; method in brief: as §3
Escherichia coli [9] = test: Antibacterial activity against Escherichia coli at 320 ug/ml after 24 hrs by Oxford cup assay; conditions: read-out: IZ
Method in brief: (§4)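 Oxford cup diffusion: saline inoculum set by McFarland standard, spread on nutrient agar plates. […] Inhibition zone measured after 24 h at 37 °C; triplicate.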

Escherichia coli [10] = test: Antibacterial activity against Escherichia coli at 160 ug/ml after 24 hrs by Oxford cup assay; conditions: read-out: IZ; method in brief: as §4
Streptococcus agalactiae [11] = test: Antibacterial activity against Streptococcus agalactiae at 320 ug/ml after 24 hrs by Oxford cup assay; conditions: read-out: IZ; method in brief: as §4
Streptococcus agalactiae [12] = test: Antibacterial activity against Streptococcus agalactiae at 160 ug/ml after 24 hrs by Oxford cup assay; conditions: read-out: IZ; method in brief: as §4

Row | SMILES | MIC (Staphylococcus aureus [1]) | MIC [2] | MIC (Streptococcus agalactiae [3]) | MIC (Escherichia coli [4]) | zone of inhibition at 320 µg/mL (Staphylococcus aureus [5]) | zone of inhibition at 160 µg/mL (Staphylococcus aureus [6]) | zone of inhibition at 320 µg/mL [7] | zone of inhibition at 160 µg/mL [8] | zone of inhibition at 320 µg/mL (Escherichia coli [9]) | zone of inhibition at 160 µg/mL (Escherichia coli [10]) | zone of inhibition at 320 µg/mL (Streptococcus agalactiae [11]) | zone of inhibition at 160 µg/mL (Streptococcus agalactiae [12])
1 | C=C[C@]1(C)C[C@@H](OC(=O)CSCCN(CC)CC)[C@]2(C)[C@H](C)CC[C@]3(CCC(=O)[C@H]32)[C@@H](C)[C@@H]1O [TIAMULIN] | 0.5 µg/mL (≈ 1.01 µM) | 2 µg/mL (≈ 4.05 µM) | 0.5 µg/mL (≈ 1.01 µM) | 16 µg/mL (≈ 32.4 µM) | 17.2 mm | 16.9 mm | 15.6 mm | 13.9 mm | 15.8 mm | 13.6 mm | 16.1 mm | 14.6 mm
2 | C=C[C@]1(C)C[C@@H](OC(=O)CSc2nnc(NC(=O)c3ccccc3N)s2)[C@]2(C)[C@H](C)CC[C@]3(CCC(=O)[C@H]32)[C@@H](C)[C@@H]1O | 4 µg/mL (≈ 6.53 µM) | 2 µg/mL (≈ 3.26 µM) | 4 µg/mL (≈ 6.53 µM) | 16 µg/mL (≈ 26.1 µM) | 15.5 mm | 12.9 mm | 15.2 mm | 12.2 mm | 11.3 mm | 10.1 mm | 13.8 mm | 12.4 mm
3 | C=C[C@]1(C)C[C@@H](OC(=O)CSc2nnc(NC(=O)CN(CC)CC)s2)[C@]2(C)[C@H](C)CC[C@]3(CCC(=O)[C@H]32)[C@@H](C)[C@@H]1O | 8 µg/mL (≈ 13.2 µM) | 4 µg/mL (≈ 6.59 µM) | 8 µg/mL (≈ 13.2 µM) | 64 µg/mL (≈ 105 µM) | 12.3 mm | 11 mm | 12.8 mm | 11.5 mm | 10.2 mm | 9.13 mm | 12.7 mm | 10.4 mm
4 | C=C[C@]1(C)C[C@@H](OC(=O)CSc2nnc(NC(=O)c3cccc(OC)c3)s2)[C@]2(C)[C@H](C)CC[C@]3(CCC(=O)[C@H]32)[C@@H](C)[C@@H]1O | 8 µg/mL (≈ 12.7 µM) | 4 µg/mL (≈ 6.37 µM) | 8 µg/mL (≈ 12.7 µM) | ≥ 64 µg/mL | 13.1 mm | 11.4 mm | 13.8 mm | 12.3 mm | 10.9 mm | 9.02 mm | 12.8 mm | 11.7 mm
5 | CC[C@]1(C)C[C@@H](OC(=O)CSc2nnc(N)[nH]2)[C@]2(C)[C@H](C)CC[C@]3(CCC(=O)[C@H]32)[C@@H](C)[C@@H]1O [AZAMULIN] | 0.5 µg/mL (≈ 1.04 µM) | 0.5 µg/mL (≈ 1.04 µM) | 0.125 µg/mL (≈ 0.261 µM) | 4 µg/mL (≈ 8.36 µM) | 18 mm | 16.5 mm | 17 mm | 15.4 mm | 17.2 mm | 16 mm | 18.9 mm | 17.2 mm
6 | C=C[C@]1(C)C[C@@H](OC(=O)CSc2nnc(NC(=O)c3ccc(OC)cc3)s2)[C@]2(C)[C@H](C)CC[C@]3(CCC(=O)[C@H]32)[C@@H](C)[C@@H]1O | 2 µg/mL (≈ 3.19 µM) | 2 µg/mL (≈ 3.19 µM) | 2 µg/mL (≈ 3.19 µM) | 32 µg/mL (≈ 51 µM) | 15.5 mm | 12.2 mm | 14.4 mm | 9.52 mm | 11.2 mm | 10.7 mm | 14.3 mm | 11.5 mm
7 | C=C[C@]1(C)C[C@@H](OC(=O)CSc2nnc(NC(=O)c3ccc(N)cc3)s2)[C@]2(C)[C@H](C)CC[C@]3(CCC(=O)[C@H]32)[C@@H](C)[C@@H]1O | 2 µg/mL (≈ 3.26 µM) | 1 µg/mL (≈ 1.63 µM) | 2 µg/mL (≈ 3.26 µM) | 16 µg/mL (≈ 26.1 µM) | 13.2 mm | 11.4 mm | 14.8 mm | 12.1 mm | 12.2 mm | 10.7 mm | 14 mm | 12.3 mm
8 | C=C[C@]1(C)C[C@@H](OC(=O)CSc2nnc(NC(=O)c3ccccc3OC)s2)[C@]2(C)[C@H](C)CC[C@]3(CCC(=O)[C@H]32)[C@@H](C)[C@@H]1O | 1 µg/mL (≈ 1.59 µM) | 2 µg/mL (≈ 3.19 µM) | 4 µg/mL (≈ 6.37 µM) | 16 µg/mL (≈ 25.5 µM) | 14.8 mm | 12.2 mm | 14.2 mm | 11.9 mm | 11.5 mm | 9.96 mm | 13.4 mm | 11.3 mm
9 | C=C[C@]1(C)C[C@@H](OC(=O)CSc2nnc(NC(=O)c3cccc(N)c3)s2)[C@]2(C)[C@H](C)CC[C@]3(CCC(=O)[C@H]32)[C@@H](C)[C@@H]1O | 0.25 µg/mL (≈ 0.408 µM) | 0.5 µg/mL (≈ 0.816 µM) | 0.25 µg/mL (≈ 0.408 µM) | 16 µg/mL (≈ 26.1 µM) | 19.2 mm | 17.5 mm | 17.8 mm | 16.1 mm | 13.7 mm | 12.7 mm | 18.4 mm | 17.4 mm
10 | C=C[C@]1(C)C[C@@H](OC(=O)CSc2nnc(NC(=O)CN(C)C)s2)[C@]2(C)[C@H](C)CC[C@]3(CCC(=O)[C@H]32)[C@@H](C)[C@@H]1O | 1 µg/mL (≈ 1.73 µM) | 2 µg/mL (≈ 3.46 µM) | 2 µg/mL (≈ 3.46 µM) | 32 µg/mL (≈ 55.3 µM) | 17.6 mm | 15.4 mm | 16 mm | 14.3 mm | 12 mm | 10.1 mm | 14.5 mm | 11.5 mm
11 | C=C[C@]1(C)C[C@@H](OC(=O)CSc2nnc(NC(=O)CN3CCCC3)s2)[C@]2(C)[C@H](C)CC[C@]3(CCC(=O)[C@H]32)[C@@H](C)[C@@H]1O | 4 µg/mL (≈ 6.61 µM) | 4 µg/mL (≈ 6.61 µM) | 2 µg/mL (≈ 3.31 µM) | 32 µg/mL (≈ 52.9 µM) | 13.2 mm | 13.1 mm | 12.8 mm | 10.5 mm | 11.1 mm | 9.86 mm | 13.8 mm | 12.8 mm
12 | C=C[C@]1(C)C[C@@H](OC(=O)CSc2nnc(NC(=O)c3ccc(Cl)cc3)s2)[C@]2(C)[C@H](C)CC[C@]3(CCC(=O)[C@H]32)[C@@H](C)[C@@H]1O | 4 µg/mL (≈ 6.33 µM) | 4 µg/mL (≈ 6.33 µM) | 4 µg/mL (≈ 6.33 µM) | ≥ 64 µg/mL | 13.7 mm | 11.9 mm | 14.1 mm | 11.3 mm | 10 mm | 0 mm | 13.4 mm | 11.4 mm
13 | C=C[C@]1(C)C[C@@H](OC(=O)CSc2nnc(NC(=O)c3ccccc3Cl)s2)[C@]2(C)[C@H](C)CC[C@]3(CCC(=O)[C@H]32)[C@@H](C)[C@@H]1O | 2 µg/mL (≈ 3.16 µM) | 8 µg/mL (≈ 12.7 µM) | 2 µg/mL (≈ 3.16 µM) | ≥ 64 µg/mL | 15 mm | 12.2 mm | 12.6 mm | 11.9 mm | 10.3 mm | 0 mm | 15.5 mm | 12.7 mm
14 | C=C[C@]1(C)C[C@@H](OC(=O)CSc2nnc(NC(=O)CN3CCOCC3)s2)[C@]2(C)[C@H](C)CC[C@]3(CCC(=O)[C@H]32)[C@@H](C)[C@@H]1O | 1 µg/mL (≈ 1.61 µM) | 8 µg/mL (≈ 12.9 µM) | 4 µg/mL (≈ 6.44 µM) | ≥ 64 µg/mL | 15.4 mm | 13.4 mm | 10.8 mm | 0 mm | 11.9 mm | 0 mm | 13.2 mm | 10.9 mm
15 | C=C[C@]1(C)C[C@@H](OC(=O)CSc2nnc(NC(=O)c3cccc(Cl)c3)s2)[C@]2(C)[C@H](C)CC[C@]3(CCC(=O)[C@H]32)[C@@H](C)[C@@H]1O | 2 µg/mL (≈ 3.16 µM) | 2 µg/mL (≈ 3.16 µM) | 2 µg/mL (≈ 3.16 µM) | 32 µg/mL (≈ 50.6 µM) | 14.7 mm | 13.4 mm | 15 mm | 12.9 mm | 12.6 mm | 11.7 mm | 13.5 mm | 12.7 mm
